OXTR potentiator: human OXTR potentiators, primary screen, fluorescence, CHO-OTR cells, Fluo-8 calcium. activation, % at 3 µM. 0.061% of 320,000 active. Fluo-8 calcium fluorescence, potentiator mode; 0% = oxytocin EC15, 100% = EC100. Oxytocin receptor (Homo sapiens), P30559;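 active = activation above that plate's cutoff, the mean activation of tested compounds plus 3 SD, cut at about 6.6% in these data, passing the limit was not always enough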;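 also: 100% uses oxytocin at 75 nM as the full agonist control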
Target sequence (P30559 whole entry, looked up): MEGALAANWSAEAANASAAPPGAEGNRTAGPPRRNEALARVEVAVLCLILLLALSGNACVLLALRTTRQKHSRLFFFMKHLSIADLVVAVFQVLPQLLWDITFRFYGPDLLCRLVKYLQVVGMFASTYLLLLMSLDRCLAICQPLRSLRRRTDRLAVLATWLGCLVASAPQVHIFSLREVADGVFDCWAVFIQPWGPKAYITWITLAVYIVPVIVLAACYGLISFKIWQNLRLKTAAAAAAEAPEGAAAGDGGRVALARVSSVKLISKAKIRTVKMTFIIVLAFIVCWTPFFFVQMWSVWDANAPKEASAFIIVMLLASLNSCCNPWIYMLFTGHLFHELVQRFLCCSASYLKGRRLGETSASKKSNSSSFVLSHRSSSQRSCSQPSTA
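Material: human OTR in CHO cells. Compound: 3.0 µM, one dose. Timing: compound 6 min at room temperature before oxytocin, 100 s read. Evaluation: % activation of max/min ratio relative to oxytocin controls. Replication: single well per compound, singlicate. Signal: Fluo-8 calcium dye fluorescence.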
TRPML3 ag: human TRPML3 channel agonists, primary screen, cell-based, HEK293 TRPML3-YFP, Fluo-8 calcium fluorescence, 3 µM; Mucolipin-3 (Homo sapiens), Q8TDD5; 100% = the carbachol control signal; activation, % at 3 µM; 0.29% of 220,000 active;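 active = activation above its plate's cutoff, the mean activation of the plate's test wells plus 3 SD, cut at about 12% in these data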;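 also: 0% = DMSO only wells and 100% = carbachol wells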
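Material: HEK293 cells stably carrying human TRPML3-YFP; compound dosing: single dose, 3 µM final nominal compound, 0.3% DMSO final; incubation: 1-h 37 °C dye load, 5-s basal, 120-s post-compound reads; technique: Fluo-8 intracellular calcium fluorescence, excitation 470-495 nm, emission 515-575 nm; read-out basis: percent activation from peak-to-basal fluorescence ratio, scaled between DMSO and carbachol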
V1R ag counter: agonists of human V1a receptor, primary screen, counter-screen for OXTR agonist project, fluorescence, CHO-V1R cells | Fluo-8 calcium fluorescence, agonist mode; 0% DMSO, 100% 3 nM vasopressin | activation, % at 3 µM | 0.25% of 320,000 active | AID 2797, 2010;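 active = activation above the mean activation of all tested compounds plus 3 SD, per screening run, cut at about 20% in these data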;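 also: signal is peak over basal fluorescence ratio across a 100 second FLIPR read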
zfTRPN1 agonist: zebrafish TRPN1 channel agonists, primary screen, cell-based, HEK293, calcium fluorescence; HEK293 zebrafish TRPN1-YFP, Fluo-8 calcium fluorescence; 100% = response to 87 µM carbachol; activation, % at 3 µM; 0.18% of 220,000 active;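 active = activation above its plate's cutoff, the mean activation of test wells on that plate plus 3 SD, cut at about 19% in these data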;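 also: 0% = DMSO alone and 100% = 87 µM carbachol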
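Material – zebrafish TRPN1-YFP in HEK293 cells · Doses – 3 µM single point · Schedule – dye 1 h 37 °C plus 30 min RT · Signal – Fluo-8 calcium fluorescence, excitation 470-495 nm, emission 515-575 nm · Read-out – % activation versus carbachol response · Control set – carbachol high, DMSO low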
OXTR ag: human OXTR agonists, primary screen, fluorescence, CHO-OTR cells, Fluo-8 calcium; Oxytocin receptor (Homo sapiens), P30559; Fluo-8 calcium fluorescence; normalized: DMSO 0%, oxytocin 100%; AID 2435, 2010; 0.32% of 320,000 active; activation, % at 3 µM;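 active = activation above the mean of all tested compounds plus 3 SD, cutoff set per screening run, cut at about 20% in these data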;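 also: peak over basal fluorescence ratio from a 100 s FLIPR kinetic read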
The depositor's hits bear a star; x = no result shown. A selection: hits, their analogues and other compounds. The true share with any hit is near 0.55%.

SMILES	OXTR potentiator	TRPML3 ag	V1R ag counter	zfTRPN1 agonist	OXTR ag
CCc1ccc(NC(=O)C(CC)c2ccccc2)cc1 (centres undefined)	-7.8	11.3	35.0*	18.8	27.1*
CCOC(=O)C1=NN(C(=O)c2cccc(Br)c2)C(O)(C(C)(C)C)C1 (centres undefined)	-15.0	2.0	12.4	17.8	20.4*
O=C(CSc1cn[nH]n1)Nc1ccc(O)c(C(=O)O)c1	-2.1	x	-0.1	x	0.1
COc1ccc2[nH]cc(C(=O)C(=O)N3CCCCC3)c2c1	-3.9	x	0.6	x	-0.2
COc1cc(NC(=O)NCCN2CCN(c3ccc(Cl)cc3)CC2)ccc1C	-20.1	0.8	34.7*	0.2	21.7*
CC1=NN2C(=N)/C(=C\c3cc(C)n(-c4ccccc4)c3C)C(=O)N=C2S1	-11.4	0.5	0.5	0.8	0.0
COC(=O)C(CCSC)NC(=O)c1cc2c(n(-c3ccc(C)cc3)c1=O)CCCC2=O (centres undefined)	0.1	0.7	0.9	-0.1	1.1
Cc1cc2oc(=O)c(CC(=O)NCCCN(C)C)c(C)c2c2occ(C(C)(C)C)c12	-9.2	x	0.3	x	0.7
CCCc1nnc(SCC(=O)N2C(C)CCCC2C)n1CCCOC (centres undefined)	-12.5	0.5	0.6	1.3	1.3
COc1cc(-c2noc(C)c2-c2ccc3[nH]ccc3c2)cc(OC)c1OC	-10.9	x	-0.4	x	-2.3
Cc1ccc(NC(=O)CSc2ncccn2)c([N+](=O)[O-])c1	-16.4	0.1	0.5	2.1	-0.7
Cc1ccccc1Cn1nnc(C(=O)Nc2ccc3c(c2)OCCO3)c1N	-12.5	x	2.4	x	5.5
O=C1CC(NCc2ccc(F)cc2)C(=O)N1c1ccccc1 (centres undefined)	-1.7	0.6	0.9	-1.1	0.8
COC(=O)CNC(=O)Cn1cnc2sc(C)c(S(=O)(=O)N3CCC(C)CC3)c2c1=O	-10.4	0.3	0.4	0.6	-0.6
COc1ccccc1NS(=O)(=O)c1cc(C(=O)NCc2ccncc2)ccc1C	-15.7	x	0.2	x	0.2
O=C(CCCN=C1NS(=O)(=O)c2ccccc21)OCC(=O)c1ccc(F)cc1	-8.8	x	23.1*	x	20.3*
COC(=O)c1cccc(NC(=O)Nc2ccc(Cl)cc2)c1	-19.5	7.2	14.4	20.6*	13.8
CCCc1ccc(C(=O)NC(=O)c2ccccc2O)cc1	-16.5	10.9	11.5	20.2*	18.6
COc1ccc(C(=O)NNC(=S)NC(=O)/C=C/c2cccs2)cc1	-7.4	-0.4	1.2	2.2	3.3
Oc1ccccc1N1CCN(C(=S)Nc2ccc(SC(F)F)cc2)CC1	-11.0	2.5	3.6	4.9	-0.4
COc1ccc2c(c1)CC(N1CCN(C)CC1)c1cc(OC)ccc1S2 (centres undefined)	-20.6	x	25.3*	x	33.9*
CN(C)CCCN(C(=O)c1ccco1)c1nc2cc3c(cc2s1)OCO3	-8.0	x	0.7	x	0.2
COc1cccc(NC(=O)c2nnn(CC(=O)Nc3cc(C)cc(C)c3)c2N)c1	-11.9	x	1.9	x	5.3
CCCCN1C(=O)/C(=C/C=C2/CC(C)(C)CN2C)SC1=S	-20.1	14.0*	65.6*	26.1*	51.6*
COc1cc(-c2noc(C)c2-c2ccc(N(C)C)nc2)cc(OC)c1OC	-18.2	x	33.9*	x	35.7*
SMILES	OXTR potentiator	TRPML3 ag	V1R ag counter	zfTRPN1 agonist	OXTR ag
Cc1ccc(NC(=O)Nc2cccc([N+](=O)[O-])c2)cc1F	-12.8	12.1*	7.9	23.0*	15.9
COc1ccc(NS(=O)(=O)c2cccc(C(=O)OCC(=O)Nc3cc(C)on3)c2)cc1	-21.7	-0.6	10.5	3.2	4.5
COc1cc(/C=C/C(=O)OCC(=O)c2ccc(OC(F)F)cc2)ccc1O	-10.1	x	20.7*	x	33.6*
CCOc1cc(NC(=S)Nc2ccccc2)c(OCC)cc1NC(=O)c1ccccc1	-7.8	76.7*	-0.5	-0.4	-1.6
COc1ccc2cc(C(=O)N/N=C/c3sc4ccccc4c3O)ccc2c1	-12.9	8.8	34.8*	13.9	36.4*
CCC1=NN2C(=N)/C(=C/c3cc(C)n(Cc4ccccc4)c3C)C(=O)N=C2S1	-21.7	0.3	69.4*	0.4	52.7*
CN(C)c1ccc(/C=C/C(=O)c2cccnc2)cc1	-18.9	33.5*	86.0*	42.5*	90.1*
Cc1ccc(/C=N/NC(=O)Nc2ccccc2)o1	-5.0	0.0	-1.0	-0.8	-2.0
O=C1c2cccc3c(O)ccc(c23)C(=O)N1c1ccc(Cl)cc1	-26.9	x	183.7*	x	186.2*
CCCCNc1ccc2c3c(cccc13)C(=O)N(CCCC)C2=O	x	154.0*	x	282.8*	x
COc1ccc(C(OCC(O)CNCCc2ccc(S(N)(=O)=O)cc2)c2ccc(OC)cc2)cc1 (centres undefined)	-12.4	x	0.4	x	1.7
C#CCN1C(=O)S/C(=C/C=C/c2ccc(N(C)C)cc2)C1=O	-11.6	4.1	23.6*	10.0	35.3*
Cc1ccc(C(=O)OCC(=O)c2c[nH]c3ccccc23)cc1	-9.7	0.7	0.2	0.3	0.6
COc1ccc2noc3c2c1C(=O)c1ccccc1-3	-8.8	x	221.2*	x	168.8*
N#C/C(=N\Nc1ccc(Cl)c(Cl)c1)C(=O)C1CC1	-22.0	8.0	9.9	19.6*	11.9
O=C1c2cccc3c(N4CCCCC4)ccc(c23)C(=O)N1c1ccccn1	-29.8	6.5	40.4*	6.8	41.7*
CC(=O)OC(C(=O)n1nc(C)cc1C)c1ccccc1 (centres undefined)	6.6	-0.9	-0.9	-2.2	-2.0
CCOc1cc(-c2noc(CCC(=O)NC3CCCCC3)n2)ccc1OC	-0.9	x	0.9	x	0.8
COC(=O)C1=NN(C(=O)c2cccc(Br)c2)C(O)(c2ccc(Cl)cc2)C1 (centres undefined)	-13.6	3.1	9.6	20.7*	8.8
Nc1nc(C2CC2)c(Sc2sc(N)nc2C2CC2)s1	-22.4	1.1	25.1*	1.2	24.6*
COc1ccc(N/N=C(\C#N)C(=N)N2CCCCC2)cc1	-7.8	-0.2	-0.6	0.0	0.7
Cc1cc(C)cc(NC(=O)c2nnn(Cc3cc(C)ccc3C)c2N)c1	-27.0	10.7	41.7*	15.8	35.4*
CCN(CC)C(=O)/C(=C\c1ccc(Br)cc1)NC(=O)c1ccccc1OC	-6.7	0.1	-0.4	1.7	-1.7
